Data reported in ChEMBL document CHEMBL1153353, “Probing of the cis-5-phenyl proline scaffold as a platform for the synthesis of mechanism-based inhibitors of the Staphylococcus aureus sortase SrtA isoform” (Bioorg Med Chem, 2009).
Activity calls are given as the source filed them. No cut-off for these calls is given here.

Key:
Sortase A = target: T1, Sortase A (Staphylococcus aureus, UniProt Q9S446); test: Inhibition of 6-His tagged Staphylococcus aureus recombinant sortase delta N24 expressed in Escherichia coli BL21 (DE3)
T1 sequence (Q9S446 whole entry): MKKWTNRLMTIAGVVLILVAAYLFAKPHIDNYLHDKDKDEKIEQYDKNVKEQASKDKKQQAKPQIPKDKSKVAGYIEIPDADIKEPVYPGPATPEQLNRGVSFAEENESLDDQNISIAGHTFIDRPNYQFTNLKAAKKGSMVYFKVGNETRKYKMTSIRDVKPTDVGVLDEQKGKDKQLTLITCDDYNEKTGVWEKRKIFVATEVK
Procedure, shortened: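 N-terminally His6-tagged SrtA lacking residues 1-24, Ni-chelate purified. 1 μM enzyme pre-incubated with inhibitor 30 min at 37°C, then 2 mM Abz-LPETG-Dap(DNP)-NH2 plus 2 mM NH2-Gly5-OH added. Buffer: 300 mM Tris pH 7.5, 150 mM NaCl, 5 mM CaCl2, 0.1% CHAPS, 2% DMSO. Ran 30 min at 37°C, HCl-quenched. Reverse-phase HPLC at 355 nm gave substrate-to-product conversion, relative to uninhibited controls.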

[1] = target: T2, Sortase A (Staphylococcus aureus) (UniProt Q9S446); test: Inhibition of 6-His tagged Staphylococcus aureus recombinant sortase delta N24 expressed in Escherichia coli BL21 (DE3) at 5 mM
T2 sequence (whole entry): T1 sequence (Q9S446 whole entry)
Procedure, shortened: (§1)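 His6-SrtAΔN24 (1 μM) was pre-incubated with inhibitor for 30 min at 37°C in 300 mM Tris pH 7.5, 150 mM NaCl, 5 mM CaCl2, 0.1% CHAPS and 2% DMSO. The reaction was started with 2 mM Abz-LPETG-Dap(DNP)-NH2 plus 2 mM NH2-Gly5-OH, run 30 min at 37°C, and quenched with 1.2 M HCl. Substrate and product were separated by reverse-phase HPLC and read at 355 nm. Percent substrate conversion came from peak areas.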

[2] = target: T2, Sortase A (Staphylococcus aureus); test: Inhibition of 6-His tagged Staphylococcus aureus recombinant sortase delta N24 expressed in Escherichia coli BL21 (DE3) at 1 mM; procedure, shortened: as §1

Activity [1] | SMILES | IC50 (Sortase A) [µM] | also measured
 | COc1cc(/C=C/C(=O)CC(=O)/C=C/c2ccc(O)c(OC)c2)ccc1O [CURCUMIN] | 37.5 | 
inactive | COC(=O)[C@]1(C)C[C@@H](C#N)[C@H](c2ccccc2C)N1 (racemic) |  | 
inactive | Cc1cn(C[C@@H]2C[C@H](C#N)[C@H](c3ccccc3)N2C)c(=O)[nH]c1=O (racemic) |  | inhibition [2]: 6%
 | COC(=O)[C@@H]1C[C@@H](C#N)[C@H](c2ccccc2F)N1 (racemic) |  | inhibition [1]: 20%
inactive | COC(=O)[C@@H]1C[C@H](C#N)[C@H](c2cccc(F)c2F)N1 (racemic) |  | 
inactive | COC(=O)[C@@H]1C[C@@H](C#N)[C@H](c2cccc(F)c2F)N1 (racemic) |  | 
 | CN(C)C(=N)N.O=C(NCCSSCCNC(=O)/C(Cc1ccc(S(=O)(=O)O)c(Br)c1)=N/O)/C(Cc1ccc(O)c(Br)c1)=N/O | 48.3 | 
inactive | COC(=O)[C@]1(C)C[C@H](C#N)[C@H](c2ccccc2C)N1 (racemic) |  | 
 | COC(=O)[C@]1(C)C[C@H](C#N)[C@H](c2ccccc2Cl)N1C (racemic) |  | inhibition [1]: 20%
inactive | COC(=O)[C@@H]1C[C@@H](C#N)[C@H](c2cccc(Cl)c2)N1 (racemic) |  | 
inactive | COC(=O)[C@@H]1C[C@@H](C#N)[C@H](c2cccc(F)c2)N1 (racemic) |  | 
 | COC(=O)[C@@H]1C[C@H](C#N)[C@H](c2ccccc2F)N1C (racemic) |  | inhibition [1]: 20%
 | C=CS(=O)(=O)[C@H]1C[C@]2(C(=O)OC)CCC(=O)N2[C@H]1c1ccc(OC)c(OC)c1 (racemic) | 2680 | 
 | O=c1c(O)c(-c2ccc(O)cc2O)oc2cc(O)cc(O)c12 [MORIN] | 37.4 | 
inactive | COC(=O)[C@@H]1C[C@H](C#N)[C@H](c2ccccc2)N1 (racemic) |  | 
 | C=CS(=O)(=O)[C@H]1C[C@]2(C(=O)OC)CCC(=O)N2[C@H]1c1cccnc1 (racemic) | 2470 | 

Activity [1] | SMILES | IC50 (Sortase A) [µM] | also measured
 | COC(=O)[C@@H]1C[C@H](C#N)[C@H](c2ccccc2F)N1 (racemic) |  | inhibition [1]: 20%
 | C=CS(=O)(=O)c1ccccc1 [(ETHENYLSULFONYL)BENZENE] | 736 | 
inactive | COC(=O)[C@]1(C)C[C@H](C#N)[C@H](c2ccccc2C)N1C (racemic) |  | 
inactive | COC(=O)[C@@H]1C[C@H](C#N)[C@H](c2cccc(F)c2)N1 (racemic) |  | 
inactive | COC(=O)[C@@H]1C[C@H](C#N)[C@H](c2ccccc2)N1C (racemic) |  | 
inactive | COC(=O)[C@]1(C)C[C@H](C#N)[C@H](c2ccc(Cl)cc2)N1 (racemic) |  | 
 | C=CS(=O)(=O)[C@H]1C[C@@](CCC(=O)OC)(C(=O)OC)N[C@H]1c1ccc(OC)c(OC)c1 (racemic) | > 5000 | 
inactive | COC(=O)[C@]1(C)C[C@H](C#N)[C@H](c2ccccc2Cl)N1 (racemic) |  | 
inactive | COC(=O)[C@]1(C)C[C@@H](C#N)[C@H](c2ccc(Cl)cc2)N1 (racemic) |  | 
 | COC(=O)[C@@H]1C[C@@H](C#N)[C@H](c2ccccc2)N1 (racemic) |  | inhibition [1]: 20%
 | C=CS(=O)(=O)[C@H]1C[C@]2(C(=O)OC)CCC(=O)N2[C@H]1c1ccccc1 (racemic) | 2200 | 
 | COC(=O)[C@@H]1C[C@H](C#N)[C@H](c2cccc(Cl)c2)N1 (racemic) |  | inhibition [1]: 20%
inactive | COC(=O)[C@@H]1C[C@H](C#N)[C@H](c2cccc(F)c2F)N1C (racemic) |  | 
inactive | COC(=O)[C@]1(C)C[C@@H](C#N)[C@H](c2ccccc2Cl)N1 (racemic) |  | 
 | C=CS(=O)(=O)[C@H]1C[C@@](CCC(=O)OC)(C(=O)OC)N[C@H]1c1cccnc1 (racemic) | 1860 | 

SMILES | Activity [1] | IC50 (Sortase A) [µM] | also measured
C=CS(=O)(=O)[C@H]1C[C@@H](C(=O)OC)N[C@H]1c1cccc(F)c1 (racemic) | Active | 1040 | 
C=CS(=O)(=O)[C@H]1C[C@@H](C(=O)OC)N[C@H]1c1ccccc1 (racemic) | Active | 850 | 
C=CS(=O)(=O)[C@H]1C[C@@H](C(=O)OC)N[C@H]1c1ccccc1F (racemic) | Active | 1320 | 
